Measurements as given in ChEMBL document CHEMBL3045357, “DNA adducts as biomarkers for oxidative and genotoxic stress from pesticides in crop plants” (J Agric Food Chem, 2008).

Assays:
Assay type in all cases: organism-based
Settings in all cases: in vivo, other, 336 h
Glycine max [1] = assay: Genotoxicity in Glycine max (soybean) exposed to compound through spray 4 times over 2 weeks assessed as relative adduct level A6 measured per 10^9 nucleotides using HX-dG internal standard using [32P]labeling based autoradiography relative to untreated control
Summary of the method: (§1)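 Plants (2–6 weeks grown), groups of 2–4, sprayed 4 times over 2 weeks with formulations diluted per label (chlorothalonil 1:256, carbaryl 1:64 in water); controls water-sprayed. DNA from 1 g leaf via DNeasy Maxi kit. 10 µg DNA digested with micrococcal nuclease/spleen phosphodiesterase (4 h, 37 °C), NP1-enriched (45 min, 37 °C), labelled with [γ-32P]ATP/T4 kinase (45 min, 37 °C).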

Glycine max [2] = assay: Genotoxicity in Glycine max (soybean) exposed to compound through spray 4 times over 2 weeks assessed as relative adduct level A5 measured per 10^9 nucleotides using HX-dG internal standard using [32P]labeling based autoradiography relative to untreated control; summary of the method: as §1
Glycine max [3] = assay: Genotoxicity in Glycine max (soybean) exposed to compound through spray 4 times over 2 weeks assessed as relative adduct level A4 measured per 10^9 nucleotides using HX-dG internal standard using [32P]labeling based autoradiography relative to untreated control; summary of the method: as §1
Glycine max [4] = assay: Genotoxicity in Glycine max (soybean) exposed to compound through spray 4 times over 2 weeks assessed as relative adduct level A3 measured per 10^9 nucleotides using HX-dG internal standard using [32P]labeling based autoradiography relative to untreated control; summary of the method: as §1
Glycine max [5] = assay: Genotoxicity in Glycine max (soybean) exposed to compound through spray 4 times over 2 weeks assessed as relative adduct level A6 measured per 10^9 nucleotides using [32P]labeling based autoradiography relative to untreated control; summary of the method: as §1
Glycine max [6] = assay: Genotoxicity in Glycine max (soybean) exposed to compound through spray 4 times over 2 weeks assessed as relative adduct level A5 measured per 10^9 nucleotides using [32P]labeling based autoradiography relative to untreated control; summary of the method: as §1
Glycine max [7] = assay: Genotoxicity in Glycine max (soybean) exposed to compound through spray 4 times over 2 weeks assessed as relative adduct level A4 measured per 10^9 nucleotides using [32P]labeling based autoradiography relative to untreated control; summary of the method: as §1
Glycine max [8] = assay: Genotoxicity in Glycine max (soybean) exposed to compound through spray 4 times over 2 weeks assessed as relative adduct level A3 measured per 10^9 nucleotides using [32P]labeling based autoradiography relative to untreated control; summary of the method: as §1
Glycine max [9] = assay: Genotoxicity in Glycine max (soybean) exposed to compound through spray 4 times over 2 weeks assessed as relative adduct level A2 measured per 10^9 nucleotides using [32P]labeling based autoradiography relative to untreated control; summary of the method: as §1
Glycine max [10] = assay: Genotoxicity in Glycine max (soybean) exposed to compound through spray 4 times over 2 weeks assessed as relative adduct level A1 measured per 10^9 nucleotides using [32P]labeling based autoradiography relative to untreated control; summary of the method: as §1
Glycine max [11] = assay: Genotoxicity in Glycine max (soybean) exposed to compound through spray 4 times over 2 weeks assessed as HNE-dG adducts using [32P]labeling based autoradiography (reference value: 34 cpm); summary of the method: as §1
Glycine max [12] = assay: Genotoxicity in Glycine max (soybean) exposed to compound through spray 4 times over 2 weeks assessed as relative adduct level A2 measured per 10^9 nucleotides using HX-dG internal standard using [32P]labeling based autoradiography relative to untreated control; summary of the method: as §1
Glycine max [13] = assay: Genotoxicity in Glycine max (soybean) exposed to compound through spray 4 times over 2 weeks assessed as relative adduct level A1 measured per 10^9 nucleotides using HX-dG internal standard using [32P]labeling based autoradiography relative to untreated control; summary of the method: as §1
Glycine max [14] = assay: Genotoxicity in Glycine max (soybean) exposed to compound through spray 4 times over 2 weeks assessed as HX-dG adducts using [32P]labeling based autoradiography; summary of the method: as §1
Glycine max [15] = assay: Genotoxicity in Glycine max (soybean) exposed to compound through spray 4 times over 2 weeks assessed as HNE-dG adducts measured per 10^9 nucleotides using [32P]labeling based autoradiography (reference value: 2 no unit); summary of the method: as §1
Glycine max [16] = assay: Genotoxicity in Glycine max (soybean) exposed to compound through spray 4 times over 2 weeks assessed as HX-dG adducts measured per 10^9 nucleotides using [32P]labeling based autoradiography; summary of the method: as §1

`CCOP(=S)(OCC)Oc1cc(C)nc(C(C)C)n1` [DIMPYLATE] was tested, and the Activity (Glycine max [1]) was 1396 cpm, the Activity (Glycine max [2]) was 341 cpm and the Activity (Glycine max [3]) was 927 cpm. For the same compound, the Activity (Glycine max [4]) was 1377 cpm, the Activity (Glycine max [5]) was 27 and the Activity (Glycine max [6]) was 7. For the same compound, the Activity (Glycine max [7]) was 18, the Activity (Glycine max [8]) was 27 and the Activity (Glycine max [9]) was 49. For the same compound, the Activity (Glycine max [10]) was 1, the Activity (Glycine max [11]) was 1679 cpm and the Activity (Glycine max [12]) was 2483 cpm. For the same compound, the Activity (Glycine max [13]) was 46 cpm, the Activity (Glycine max [14]) was 1823 cpm and the Activity (Glycine max [15]) was 33. For the same compound, the Activity (Glycine max [16]) was 47.
